Yeast superoxide – yeast age-related superoxide inhibition as caloric restriction mimetic | S. cerevisiae aged cells, superoxide DHE fluorescence; active compounds read low | superoxide response (% of plate mean), % at 10 µM | hit rate 0.18% among 330,000 | AID 2690;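 active = superoxide response under a set limit, about three screen SD below normal, cut at about 65% in these data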;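 also: yeast aged for seven days with compound at 30 °C before DHE staining; 100% = average MFI of all compound-treated wells on the plate with controls excluded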
STK33 kinase inh – blocks human STK33 kinase activity; purified STK33, MBP phosphorylation, ADP-Glo luminescence; inhibition, % at 10 µM; hit rate 0.073% among 320,000; AID 2661;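 active = inhibition at or above 25%, using the most active replicate where run in duplicate; inactive = inhibition below 25%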
GSK3beta inhib – human GSK3beta kinase inhibition; GST-GSK3beta kinase, ADP-Glo luminescence, 60 min; active compounds read low; activity score (negative = inhibition), % at 10 µM; hit rate 0.038% among 300,000; AID 2097;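 active = more than half of replicate wells score below -50%, meaning over 50% inhibition versus plate controls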;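 also: 0% = median DMSO wells and -100% = median GW8510 positive control wells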
Target sequence (P49841 whole entry, looked up): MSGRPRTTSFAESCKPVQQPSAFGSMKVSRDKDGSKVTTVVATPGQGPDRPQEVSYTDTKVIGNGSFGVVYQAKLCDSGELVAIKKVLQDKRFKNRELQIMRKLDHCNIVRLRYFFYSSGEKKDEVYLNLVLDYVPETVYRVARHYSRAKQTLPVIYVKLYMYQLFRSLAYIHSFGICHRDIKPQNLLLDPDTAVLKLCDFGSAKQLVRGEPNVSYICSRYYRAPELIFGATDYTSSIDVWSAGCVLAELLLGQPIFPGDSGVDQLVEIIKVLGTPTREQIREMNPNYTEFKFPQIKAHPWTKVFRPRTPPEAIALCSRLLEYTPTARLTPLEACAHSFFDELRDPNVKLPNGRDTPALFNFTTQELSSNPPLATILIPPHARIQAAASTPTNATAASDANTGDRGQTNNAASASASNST
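Test system: GST-fused GSK3beta enzyme, cell-free | Quantity: 1.6 ng GST-GSK3beta enzyme per well | Reagent: 25 µM ATP with peptide substrate | Schedule: 60 min enzyme reaction, room temperature | Signal: Luminescent ADP-Glo measurement of ADP formed | Read-out basis: Score relative to plate controls | Control set: DMSO and 20 µM GW8510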
GSK3A inh – human GSK-3 alpha kinase inhibition; P49840; AID 2650; ADP-Glo luminescence, 60 min; inhibition, % at 10 µM; hit rate 0.1% among 320,000;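 active = more than half of replicates show inhibition above 20%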;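 also: GST-tagged GSK-3 alpha with peptide substrate and 25 µM ATP; 0% = DMSO neutral wells and 100% = GW8510 positive control wells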
PolyA inh – blocks polyadenylation in yeast reporter cells; AID 1875; hit rate 0.02% among 300,000; S. cerevisiae SKY197-pL101 polyadenylation reporter, beta-gal luminescence; efflux-impaired pdr1/pdr3 knockout yeast; score 100 = 6 SD above DMSO; activity score, % at 12 µM;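 active = lowest replicate activity score at least 50, where 100 means six control SD above control mean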;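 also: yeast exposed to compound for 9 h at 30 °C; higher score means more reporter readthrough which indicates perturbed polyadenylation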
AI-2 QS modul – modulates the Vibrio harveyi AI-2 quorum sensing system; hit rate 0.4% among 300,000; AID 2094; activity change, % at 7.5 µM; Vibrio harveyi JMH597 AI-2 luminescence/OD600 ratio, 9 h; active compounds read low; strain lacks LuxN and CqsS sensors; 0 = neutral-control median; in the data active = activity change below about -75%, passing the limit was not always enough;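 also: luminescence divided by OD600 gain over 9 h not by final OD600 alone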
Superoxide pick – yeast aging superoxide inhibition, cherry pick confirmation; shares compounds with Yeast superoxide; S. cerevisiae aging, superoxide DHE fluorescence; active compounds read low; superoxide response (% of plate), % at 10 µM; hit rate 1% among 850; AID 434994;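 active = superoxide signal below 65% of the plate average of sample wells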;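 also: cells aged with compound for 7 days at 30 degrees C before staining; 100% equals mean DHE fluorescence of all compound wells on the plate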
DHE fluor count – DHE fluorescence interference, counter-screen artifact; shares compounds with Yeast superoxide; S. cerevisiae BY4741, flow cytometry; active compounds read low; fluorescence response, % at 10 µM; 850 tested, under 10 active;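 active = fluorescence response below 15%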;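 also: percent of the mean fluorescence averaged over all compound wells on the plate; lower means stronger quenching of DHE signal or ROS scavenging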
* marks the source's active call; other numbers are inactive results; ? = inconclusive; · = not tested or not shown. This is a sample that favours compounds with a hit; in the whole collection about 0.72% have one here.

SMILES | Yeast superoxide | STK33 kinase inh | GSK3beta inhib | GSK3A inh | PolyA inh | AI-2 QS modul | Superoxide pick | DHE fluor count
COc1ccc(CCNC(=O)c2ccc(OCC(=O)N3CCOCC3)c(OC)c2)cc1OC | 64* | 7 | -1 | 6 | -11 | 27 | 100 | 104
Fc1ccc(Cn2nnc3ccccc32)cc1 | 64* | -2 | 1 | 0 | 1 | 7 | 94 | 93
COc1ccc(CC(=O)NCc2ccc3c(c2)OCO3)cc1 | 109 | -1 | -2 | -1 | -3 | 27 | · | ·
CCCCc1cc(=O)oc2cc(OCC(=O)N3CCOCC3)ccc12 | 101 | 0 | 1 | 1 | -3 | 24 | · | ·
CCN(CC)C(=O)CSc1nnc(-c2ccccc2)o1 | 98 | -2 | 1 | 1 | 0 | 17 | 96 | 96
CC(=O)c1ccc2noc(-c3ccc(F)cc3)c2c1 | 99 | 4 | -6 | 7 | -17 | 2 | · | ·
CN(Cc1ccccc1)S(=O)(=O)c1ccc2c(c1)CCC(=O)N2 | 104 | 0 | -1 | -3 | -5 | 12 | · | ·
CS(=O)(=O)N(CC(O)Cn1c2ccccc2c2ccccc21)c1ccccc1 (stereo not given) | 114 | -1 | 7 | -2 | 7 | 6 | · | ·
COc1ccc(C2(c3ccc(OC(C)=O)cc3OC(C)=O)CC(c3ccccc3)NC(=S)N2)cc1 (stereo not given) | 61* | -1 | 1 | -2 | 2 | -1 | 120 | 123
COCCCN1C(=O)N(c2ccccc2)C(=O)C1CC(=O)Nc1ccccc1 (stereo not given) | 116 | 0 | -3 | -4 | 16 | 18 | · | ·
COc1ccccc1Nc1ccc(NS(=O)(=O)c2ccc(C(C)=O)cc2)cc1 | 100 | 0 | -1 | -6 | -17 | 32 | · | ·
COc1cc(NC(=O)CSc2nnc3n2C(C)(C)Cc2ccccc2-3)cc(OC)c1 | 65* | 15 | -1 | 17 | 0 | 17 | 102 | 107
CN(CC(=O)NCC(=O)Nc1ccc(F)cc1)C1CCS(=O)(=O)C1 (stereo not given) | 77 | -1 | · | 2 | · | · | · | ·
Cc1nc(NCCCn2ccnc2)c2ccccc2n1 | 116 | 0 | -2 | 4 | -6 | 21 | · | ·
CCc1cccc(C)c1NC(=O)Nc1c(Br)cnn1C | 96 | -2 | 0 | 0 | 2 | -9 | · | ·
CC(=O)C1=C(O)C(=O)N(CCc2ccccc2)C1c1ccccc1[N+](=O)[O-] (stereo not given) | 59* | 1 | 3 | 1 | -5 | 15 | 107 | 97
CN1/C(=C\C=C2/SC(=S)N(CC(=O)O)C2=O)C(C)(C)c2ccccc21 | 145 | 3 | 0 | 5 | -33 | -6 | · | ·
CC(C)OC(=O)c1ccc2nc3ccccc3nc2c1 | 53* | 0 | 0 | 1 | 3 | -5 | 83 | 101
COc1ccc(CCNC(=O)c2ccc(OCC(=O)N3CCOCC3)c(OC)c2)cc1 | 100 | -2 | -1 | -1 | 8 | -3 | · | ·
CC1CCN(S(=O)(=O)c2ccc(C(=O)Nc3nnc(C4CC4)o3)cc2)CC1 | 83 | -1 | -1 | 0 | 12 | 26 | 87 | 98
CC(C)n1c(=O)c2c(O)cc(=O)oc2c2ccccc21 | 71 | 0 | -2 | 3 | -8 | 15 | 87 | 98
Clc1ccccc1Cn1nnc(-c2ccccc2)n1 | 93 | -1 | 0 | -2 | -12 | -7 | · | ·
Cc1cc(C)n2nc(-c3ccc(Br)cc3)cc2n1 | 99 | 0 | -2 | -3 | 6 | 11 | 85 | 88
CSc1ncc(Cl)c(C(=O)Nc2ccccc2Br)n1 | 103 | 1 | 2 | -2 | 5 | 27 | 105 | 108
O=C(NCc1ccccc1Cl)C(=O)NCC1OCCCN1S(=O)(=O)c1cccs1 (stereo not given) | 96 | -1 | 0 | -3 | 12 | 19 | · | ·
SMILES | Yeast superoxide | STK33 kinase inh | GSK3beta inhib | GSK3A inh | PolyA inh | AI-2 QS modul | Superoxide pick | DHE fluor count
COc1ccc(NC(=O)CN2CCN(c3ccccn3)CC2)cc1Cl | 55* | -1 | -2 | -2 | 1 | 23 | 99 | 97
O=C(Cc1cccs1)NNC(=S)NC(=O)c1ccccc1 | 125 | -1 | 5 | -2 | -44 | ? | · | ·
COc1ccc(CN2CCN(Cc3ccc(Br)cc3)CC2)c(OC)c1OC | 46* | 1 | -3 | 2 | -10 | 28 | 94 | 89
Cc1c(F)cccc1NS(=O)(=O)c1ccccc1C#N | 90 | 1 | 4 | -4 | -9 | 4 | 105 | 92
Cc1ccc(C)c(C(=O)COC(=O)c2n[nH]c3ccccc23)c1 | 134 | 0 | · | -2 | · | · | · | ·
C=CCN1C(=O)/C(=C\C=C2\N(C)c3ccccc3C2(C)C)SC1=S | 57* | 2 | 3 | 0 | · | 29 | 99 | 112
COc1ccc(CCNc2nc(=S)[nH]c3cc(OC)c(OC)cc23)cc1OC | 63* | 6 | 1 | -1 | 12 | -1 | 99 | 97
CCOC(=O)C/C(C)=N/NC(=O)c1cccs1 | 63* | -2 | 0 | -1 | 2 | 12 | 113 | 99
O=C(COC(=O)C1=COCCO1)Nc1ccc(Br)cc1Br | 102 | 0 | · | 2 | · | · | · | ·
CC(=O)Nc1ccc(Nc2nnc(-c3ccc(C)c(S(=O)(=O)NCCO)c3)c3ccccc23)cc1 | 101 | -1 | -5 | 0 | -9 | 8 | · | ·
Cc1ccc(S(=O)(=O)N(CC(=O)Nc2ccc(C(N)=O)cc2)C(=O)N2CCN(C)CC2)cc1 | 65* | -1 | 3 | -4 | -15 | 14 | 114 | 99
CCOc1ccc(NC(=O)CN2CCN(CC(=O)Nc3ccccc3OC)CC2)cc1 | 92 | 0 | 1 | 0 | -3 | 21 | · | ·
COc1ccc(CN2CCN(Cc3cccc(Oc4ccccc4)c3)CC2)c(OC)c1OC | 101 | 1 | 0 | -2 | 7 | 6 | · | ·
COc1cc(C)c(Cl)cc1S(=O)(=O)N1CCCC1 | 100 | 1 | 2 | 2 | -3 | 12 | 103 | 90
CC12CCCC[C@@H]1CCC1C2CCC2(C)C1CC[C@@]2(O)CNCCO (stereo not given in full) | 89 | -2 | -2 | -5 | -15 | 6 | 103 | 94
CCCn1c2ccc(/C(C)=N\O)cc2c2cc(/C(C)=N/O)ccc21 | 112 | 44* | -2 | 1 | -66 | 10 | 104 | 90
O=C(CSc1ccc(-c2ccccn2)nn1)Nc1ccc(F)cc1F | 108 | 0 | 2 | -4 | -4 | 11 | 103 | 106
CCCc1cc(C(=O)Nc2cccc([N+](=O)[O-])c2)cs1 | 65* | 2 | 3 | 3 | -8 | 27 | 95 | 98

Screens (PubChem BioAssay)
